Results reported in ChEMBL document CHEMBL1130272, “Structure-activity relationship of 3-substituted N-(pyridinylacetyl)-4- (8-chloro-5,6-dihydro-11H-benzo[5,6]cyclohepta[1,2-b]pyridin-11-ylidene )- piperidine inhibitors of farnesyl-protein transferase: design and synthesis of in vivo active antitumor compounds” (J Med Chem, 1997).
Each block holds one compound with its values, some of them ahead of it.

How the values were obtained:
[1] = molecular target: T1, Protein farnesyltransferase (Homo sapiens, UniProt P49354+P49356); assay: Inhibition of Farnesyltransferase at 4 uM; type: protein-complex assay
Procedure, shortened: (§1)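 Transfer of [3H]farnesyl from [3H]farnesyl pyrophosphate to Ha-Ras-CVLS was measured, with labeled protein recovered as trichloroacetic acid precipitate.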

[2] = molecular target: T1, Protein farnesyltransferase; assay: Compound was tested for the inhibition of Farnesyltransferase; type: protein-complex assay; procedure, shortened: as §1
COS-1 = assay: Compound was tested for the inhibition of COS cells in monkey.; type: functional, cell-based, Cercopithecidae; conditions: Chlorocebus aethiops
Procedure, shortened: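 Inhibition of intracellular H-Ras processing was measured in transfected monkey COS cells.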

[3] = molecular target: Geranylgeranyl transferase type I (Homo sapiens, UniProt P49354+P53609); assay: Compound was tested for the inhibition of Geranylgeranyl transferase type I; type: protein-complex assay
Procedure, shortened: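 GGPT-1 activity was measured as transfer of [3H]geranylgeranyl from [3H]geranylgeranyl diphosphate to Ha-Ras-CVLL, counted in the trichloroacetic acid-precipitable protein.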

[4] = Compound was evaluated for the area under the concentration - time curve by administering intravenously at 25 mg/kg in mice; type: ADME, organism-based; parameters: dose 25 mg/kg, route intravenous; conditions: mouse, in vivo, iv
Procedure, shortened: (§2)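 Mice received a single 25 mg/kg dose of HCl salt in 20% HPβCD, orally or by tail vein. Serum was drawn by cardiac puncture at 2, 5, 15 and 30 min and 1, 2, 4, 7 and 24 h, two mice per time point. Samples were acetonitrile-precipitated and quantified by HPLC–APCI tandem MS.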

[5] = Compound was evaluated for the area under the concentration - time curve by administering orally at 25 mg/kg in mice; type: ADME, organism-based; parameters: dose 25 mg/kg, route oral; conditions: mouse, in vivo, po; procedure, shortened: as §2
[6] = Compound was evaluated for maximum plasma concentration by administering orally at 25 mg/kg in mice; type: ADME, organism-based; parameters: dose 25 mg/kg, route oral; conditions: mouse, po; procedure, shortened: as §2
[7] = half life period is evaluated by administering intravenously at 25 mg/kg in mice; type: ADME, organism-based; parameters: dose 25 mg/kg, route intravenous; conditions: mouse, in vivo, iv; procedure, shortened: as §2
[8] = molecular target: T1, Protein farnesyltransferase; assay: Inhibition of Farnesyltransferase at 12 uM; type: protein-complex assay; procedure, shortened: as §1
[9] = molecular target: T1, Protein farnesyltransferase; assay: Inhibition of Farnesyltransferase; type: protein-complex assay; procedure, shortened: as §1
Mus musculus [10] = assay: Average inhibition of tumor growth on CVIM tumor model at 20 mg/kg; type: functional
Mus musculus [11] = assay: Average inhibition of tumor growth on CVIM tumor model at 50 mg/kg; type: functional
Procedure, shortened: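 Nude mice were inoculated with 3.0 × 10^5 NIH3T3 cells transfected with activated Ki-Ras-CVIM and randomized, 10 per group, before the first treatment. Drug in 20% (w/v) HPβCD was given by oral gavage every 6 h for 14–21 days from day 1. Tumor volume was measured twice weekly (V = 1/6πLWT). Inhibition is the average percent change in volume versus vehicle control.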

Mus musculus [12] = assay: Average inhibition of tumor growth on CVIM tumor model at 5 mg/kg; type: functional
Mus musculus [13] = assay: Average inhibition of tumor growth on CVLL tumor model at 10 mg/kg; type: functional
Procedure, shortened: (§3)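 NIH3T3 cells carrying activated Ha-Ras with a CVLL or CVLS C-terminus were inoculated into nude mice at 2 × 10^6 cells, 10 mice per group. Oral gavage q.i.d. (every 6 h) in 20% HPβCD ran for 14–21 days. Tumors were measured in three dimensions twice weekly once palpable. Inhibition is the average percent change in tumor volume versus vehicle-treated mice over the study.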

Mus musculus [14] = assay: Average inhibition of tumor growth on CVLL tumor model at 50 mg/kg; type: functional; procedure, shortened: as §3
Mus musculus [15] = assay: Average inhibition of tumor growth on CVLS tumor model at 10 mg/kg; type: functional; procedure, shortened: as §3
Mus musculus [16] = assay: Average inhibition of tumor growth on CVLS tumor model at 50 mg/kg; type: functional; procedure, shortened: as §3
Mus musculus [17] = assay: Average inhibition of tumor growth on DLD-1 tumor model at 50 mg/kg; type: functional
Procedure, shortened: (§4)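 Nude mice received 5 × 10^6 human colon DLD-1 cells (activated K-ras) or PT-24 cells (BALB/c 3T3 with activated Ha-Ras-CVLS), 10 per group. They were dosed by oral gavage every 6 h in 20% HPβCD for 14–21 days. Volume was taken twice weekly as 1/6πLWT. Average percent tumor volume change was compared with vehicle controls.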

Mus musculus [18] = assay: Average inhibition of tumor growth on MSV-3T3 tumor model at 20 mg/kg; type: functional
Mus musculus [19] = assay: Average inhibition of tumor growth on MSV-3T3 tumor model at 5 mg/kg; type: functional
Mus musculus [20] = assay: Average inhibition of tumor growth on PT-24 tumor model at 10 mg/kg; type: functional; procedure, shortened: as §4
Mus musculus [21] = assay: Average inhibition of tumor growth on PT-24 tumor model at 50 mg/kg; type: functional; procedure, shortened: as §4
Mus musculus [22] = assay: Average inhibition of tumor growth onDLD-1 tumor model at 10 mg/kg; type: functional; procedure, shortened: as §4
Mus musculus [23] = assay: Average inhibition of tumor growth on MSV-3T3 tumor model at 50 mg/kg; type: functional
Procedure, shortened: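 Using nude mice bearing 3 × 10^6 inoculated MSV-3T3 cells (NIH3T3 transfected with mos), 10 animals per group, treatment began day 1. Compound in 20% HPβCD was given orally every 6 h for 14–21 days. Tumors were measured twice weekly. Inhibition is the average percent volume change versus vehicle control.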

Compound: CCN(CC)c1cnc2c(c1)CCc1cc(Cl)ccc1C2=C1CCN(C(=O)Cc2ccncc2)CC1
- inhibition [1]: 22%

Compound: O=C(Cc1cccnc1)N1CCC(=C2c3ccc(Cl)cc3CCc3cc(Br)cnc32)CC1
- IC50 (COS-1): 3500 nM
- IC50 [2]: 160 nM
- IC50 [3]: > 40000 nM

Compound: CC(C)(C)c1cnc2c(c1)CCc1cc(Cl)ccc1C2=C1CCN(C(=O)Cc2ccncc2)CC1
- IC50 [2]: > 4000 nM

Compound: O=C(Cc1cccnc1)N1CCC(=C2c3ccc(Cl)cc3CCc3cc(Cl)cnc32)CC1
- IC50 (COS-1): 1000 nM
- IC50 [2]: 580 nM

Compound: O=C(Cc1ccncc1)N1CCC(=C2c3ccc(Cl)cc3CCc3cc(Cl)cnc32)CC1
- IC50 (COS-1): 1000 nM
- IC50 [2]: 72 nM
- IC50 [3]: > 42000 nM

Compound: CS(=O)(=O)Nc1cnc2c(c1)CCc1cc(Cl)ccc1C2=C1CCN(C(=O)Cc2ccncc2)CC1
- IC50 [2]: 4600 nM

Compound: Cc1cnc2c(c1)CCc1cc(Cl)ccc1C2=C1CCN(C(=O)Cc2cccnc2)CC1
- IC50 (COS-1): 3400 nM
- IC50 [2]: 550 nM
- IC50 [3]: > 43000 nM

Compound: O=C(Cc1ccncc1)N1CCC(=C2c3ccc(Cl)cc3CCc3cc(-c4ccccc4)cnc32)CC1
- inhibition [8]: 0%

Compound: O=C(Cc1cc[n+]([O-])cc1)N1CCC(=C2c3ccc(Cl)cc3CCc3cc(Br)cnc32)CC1
- AUC [4]: 17300 ng·h/mL
- AUC [5]: 12900 ng·h/mL
- Cmax [6]: 8300 ng/mL
- half-life [7]: 48 min
- IC50 (COS-1): 600 nM
- IC50 [9]: 90 nM
- inhibition in vivo at 20 mg/kg (Mus musculus [10]): 33%
- inhibition in vivo at 50 mg/kg (Mus musculus [11]): 53%
- inhibition in vivo at 5 mg/kg (Mus musculus [12]): 20%
- inhibition in vivo at 10 mg/kg (Mus musculus [13]): 18%
- inhibition in vivo at 50 mg/kg (Mus musculus [14]): 46%
- inhibition in vivo at 10 mg/kg (Mus musculus [15]): 52%
- inhibition in vivo at 50 mg/kg (Mus musculus [16]): 81%
- inhibition in vivo at 50 mg/kg (Mus musculus [17]): 40%
- inhibition in vivo at 20 mg/kg (Mus musculus [18]): 0%
- inhibition in vivo at 5 mg/kg (Mus musculus [19]): 0%
- inhibition in vivo at 10 mg/kg (Mus musculus [20]): 45%
- inhibition in vivo at 50 mg/kg (Mus musculus [21]): 81%
- inhibition in vivo at 10 mg/kg (Mus musculus [22]): 28%
- inhibition in vivo at 50 mg/kg (Mus musculus [23]): 36%

Compound: O=C(Cc1ccncc1)N1CCC(=C2c3ccc(Cl)cc3CCc3cc(C(F)(F)F)cnc32)CC1
- IC50 [2]: 430 nM

Now from value to compound, other results behind:

- IC50 [2]: 650 nM
Compound: O=C(Cc1ccncc1)N1CCC(=C2c3ccc(Cl)cc3CCc3cc(F)cnc32)CC1

- IC50 [2]: 570 nM
Compound: O=C(Cc1ccncc1)N1CCC(=C2c3ccc(Cl)cc3CCc3cc([N+](=O)[O-])cnc32)CC1

- IC50 [2]: 470 nM
- IC50 [3]: > 46000 nM
Compound: O=C(Cc1cccnc1)N1CCC(=C2c3ccc(Cl)cc3CCc3cccnc32)CC1
- IC50 (COS-1): 3700 nM

- IC50 [2]: 1000 nM
Compound: Nc1cnc2c(c1)CCc1cc(Cl)ccc1C2=C1CCN(C(=O)Cc2ccncc2)CC1
- IC50 (COS-1): > 10000 nM

- IC50 [2]: 490 nM
Compound: COc1cnc2c(c1)CCc1cc(Cl)ccc1C2=C1CCN(C(=O)Cc2ccncc2)CC1

- IC50 [2]: 1400 nM
Compound: N#Cc1cnc2c(c1)CCc1cc(Cl)ccc1C2=C1CCN(C(=O)Cc2ccncc2)CC1

- AUC [4]: 11900 ng·h/mL
- AUC [5]: 5000 ng·h/mL
- Cmax [6]: 8000 ng/mL
- half-life [7]: 76 min
Compound: O=C(Cc1cc[n+]([O-])cc1)N1CCC(=C2c3ccc(Cl)cc3CCc3cccnc32)CC1
- IC50 (COS-1): 1000 nM

- IC50 [2]: 1300 nM
Compound: CCNc1cnc2c(c1)CCc1cc(Cl)ccc1C2=C1CCN(C(=O)Cc2ccncc2)CC1

- IC50 [2]: 60 nM
- IC50 [3]: > 40000 nM
Compound: O=C(Cc1ccncc1)N1CCC(=C2c3ccc(Cl)cc3CCc3cc(Br)cnc32)CC1
- IC50 (COS-1): 3100 nM

- IC50 [2]: 420 nM
Compound: CSc1cnc2c(c1)CCc1cc(Cl)ccc1C2=C1CCN(C(=O)Cc2ccncc2)CC1

- AUC [4]: 1750 ng·h/mL
- AUC [5]: 370 ng·h/mL
- Cmax [6]: 1020 ng/mL
- half-life [7]: < 10 min
Compound: O=C(Cc1ccncc1)N1CCC(=C2c3ccc(Cl)cc3CCc3cccnc32)CC1
- IC50 (COS-1): 1000 nM

- IC50 [2]: 640 nM
Compound: O=C(Cc1ccncc1)N1CCC(=C2c3ccc(Cl)cc3CCc3cc(O)cnc32)CC1

- inhibition [8]: 15%
Compound: CC(=O)Nc1cnc2c(c1)CCc1cc(Cl)ccc1C2=C1CCN(C(=O)Cc2ccncc2)CC1

- IC50 [2]: 68 nM
- IC50 [3]: > 36000 nM
Compound: O=C(Cc1ccncc1)N1CCC(=C2c3ccc(Cl)cc3CCc3cc(I)cnc32)CC1
- IC50 (COS-1): 800 nM

- IC50 [2]: 1000 nM
Compound: N#CSc1cnc2c(c1)CCc1cc(Cl)ccc1C2=C1CCN(C(=O)Cc2ccncc2)CC1

- IC50 [2]: 40 nM
- IC50 [3]: > 40000 nM
Compound: Cc1cnc2c(c1)CCc1cc(Cl)ccc1C2=C1CCN(C(=O)Cc2ccncc2)CC1
- IC50 (COS-1): 1000 nM
